{
  "source": "paper PMC3065194",
  "about": "(Biochemical and biophysical research communications, 2010)",
  "key": {"[1]": {"test_system": "integrin CD11a/CD18", "details": "related integrin CD11a/CD18; cited from earlier work"}, "[2]": {"target": "integrin CD11b/CD18 (Mus musculus, UniProt P05555+P11835)", "sequence (P05555 17-1153)": "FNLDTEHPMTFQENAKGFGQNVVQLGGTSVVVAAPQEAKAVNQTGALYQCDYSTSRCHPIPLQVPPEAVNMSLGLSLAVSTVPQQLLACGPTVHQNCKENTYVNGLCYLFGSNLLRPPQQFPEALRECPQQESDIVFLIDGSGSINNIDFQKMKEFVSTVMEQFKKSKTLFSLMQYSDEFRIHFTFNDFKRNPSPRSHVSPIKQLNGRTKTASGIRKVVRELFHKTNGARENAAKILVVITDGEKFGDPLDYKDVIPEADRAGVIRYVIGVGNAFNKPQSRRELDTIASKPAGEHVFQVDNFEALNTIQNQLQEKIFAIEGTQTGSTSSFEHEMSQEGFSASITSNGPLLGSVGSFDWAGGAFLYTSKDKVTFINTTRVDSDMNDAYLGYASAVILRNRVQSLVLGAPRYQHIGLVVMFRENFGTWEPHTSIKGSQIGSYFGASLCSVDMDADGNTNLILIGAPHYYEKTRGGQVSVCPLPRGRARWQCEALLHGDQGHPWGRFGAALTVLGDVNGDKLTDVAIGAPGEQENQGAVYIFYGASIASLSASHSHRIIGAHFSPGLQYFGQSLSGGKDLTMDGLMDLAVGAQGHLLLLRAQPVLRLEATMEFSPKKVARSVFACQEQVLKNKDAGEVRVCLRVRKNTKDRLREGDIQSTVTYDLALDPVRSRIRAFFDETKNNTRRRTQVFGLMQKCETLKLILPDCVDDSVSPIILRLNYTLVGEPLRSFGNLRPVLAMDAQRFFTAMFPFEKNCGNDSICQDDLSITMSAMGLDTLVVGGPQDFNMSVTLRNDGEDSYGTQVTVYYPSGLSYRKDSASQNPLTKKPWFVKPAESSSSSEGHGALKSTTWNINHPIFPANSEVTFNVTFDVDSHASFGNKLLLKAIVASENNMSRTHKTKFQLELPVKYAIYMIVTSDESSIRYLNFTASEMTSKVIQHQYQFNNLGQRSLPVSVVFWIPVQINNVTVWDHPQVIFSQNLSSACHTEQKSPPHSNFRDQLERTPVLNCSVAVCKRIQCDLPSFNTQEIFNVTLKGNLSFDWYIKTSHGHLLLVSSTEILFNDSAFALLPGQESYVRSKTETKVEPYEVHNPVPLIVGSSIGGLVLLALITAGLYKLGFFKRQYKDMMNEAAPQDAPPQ", "sequence (P11835 24-771)": "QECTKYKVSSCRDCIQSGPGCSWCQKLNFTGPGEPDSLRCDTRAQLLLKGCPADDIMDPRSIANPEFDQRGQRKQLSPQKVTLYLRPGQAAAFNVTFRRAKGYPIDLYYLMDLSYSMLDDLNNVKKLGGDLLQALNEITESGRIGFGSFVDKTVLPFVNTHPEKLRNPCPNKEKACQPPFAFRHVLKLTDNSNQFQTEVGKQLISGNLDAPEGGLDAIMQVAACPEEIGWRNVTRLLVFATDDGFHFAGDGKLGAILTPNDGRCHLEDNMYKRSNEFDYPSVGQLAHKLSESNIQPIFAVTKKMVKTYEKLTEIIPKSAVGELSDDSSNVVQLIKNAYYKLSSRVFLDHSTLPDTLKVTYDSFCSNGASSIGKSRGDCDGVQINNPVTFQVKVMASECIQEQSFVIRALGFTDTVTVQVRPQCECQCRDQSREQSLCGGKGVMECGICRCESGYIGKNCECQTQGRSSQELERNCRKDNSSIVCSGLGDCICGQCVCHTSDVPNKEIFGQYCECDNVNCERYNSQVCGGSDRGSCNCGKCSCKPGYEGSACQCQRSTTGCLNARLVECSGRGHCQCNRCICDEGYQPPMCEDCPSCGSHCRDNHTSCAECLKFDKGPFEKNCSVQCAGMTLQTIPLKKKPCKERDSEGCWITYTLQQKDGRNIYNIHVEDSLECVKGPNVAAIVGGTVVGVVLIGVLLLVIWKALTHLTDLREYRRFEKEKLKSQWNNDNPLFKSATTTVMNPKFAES", "assay": "Neutrophil adhesion assay", "format": "cell-based", "details": "WT B6 mouse neutrophils, Figure 3B", "summary_of_the_method": "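Peritoneal neutrophils were isolated from thioglycollate-stimulated 8–10-week-old WT B6 mice and suspended in TBS with 0.5% gelatin in ligand-coated wells. Cells were incubated 10 min at 37°C with 5 μM test compound plus agonist, either Mn²⁺ (0.1 mM) or PMA (15 nM). Plates were inverted 30 min at room temperature to remove non-adherent cells. Adherent cells were counted by imaging microscopy, in triplicate wells.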"}},
  "data": [
    {"smiles": "CC[C@H](C)C(=O)O[C@H]1C[C@@H](C)C=C2C=C[C@H](C)[C@H](CC[C@@H]3C[C@@H](O)CC(=O)O3)[C@H]21", "note": "[lovastatin]", "values": [
      {"measurement": "IC50", "setting": "[1]", "value": 25, "unit": "µM"}
    ]},
    {"smiles": "CCCCCCCCCCCCCC(=O)O[C@@H]1[C@@H](C)[C@@]2(O)[C@@H](C=C(CO)C[C@]3(O)C(=O)C(C)=C[C@@H]23)[C@@H]2C(C)(C)[C@]12OC(C)=O", "note": "[PMA, phorbol 12-myristate 13-acetate]", "values": [
      {"measurement": "neutrophil adhesion to Fg on integrin activation by agonist", "setting": "[2]", "value": "dramatic increase"}
    ]}
  ]
}
